Ins promoter up – MIN6 insulin promoter up-regulation; MIN6 insulin promoter-GFP reporter, high-content imaging; hits give high values; z-score at 5 µM; actives 0.3% (n = 190,000);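 active = z-score above 3 at 5 µM with at least 500 cells counted in the well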
Yeast growth inh – chemicals that inhibit yeast BB579 growth in restrictive medium (lifespan-shortening candidates); S. cerevisiae BB579 growth, OD615, 48 h; inhibition, % at 10 µM; actives 0.51% (n = 140,000);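 active = inhibition above a set limit, 3 SD over the mean compound inhibition, cut at about 44% in these data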
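controls = amphotericin B 10 µg/mL, positive | assay system = DeaD yeast strain BB579 | schedule = 48 h compound exposure at 30 °C after 4 h preincubation | detection = OD615 turbidity measurement | medium = restrictive CSMM-D medium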
Yeast life ext – extends the lifespan of yeast; S. cerevisiae growth with nicotinamide, OD615; deaD strain in restrictive glucose medium; actives 0.68% (n = 130,000); inhibition of the nicotinamide effect, % at 10 µM; AID 775;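 active = inhibition above a set limit, placed 3 SD over the median of all compounds, cut at about 26% in these data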
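assay system = DeaD-strain S. cerevisiae | measured by = absorbance at 615 nm | probe or stimulus = nicotinamide 1.5 mM | buffer or medium = CSMM-D glucose medium, restrictive | times = 48 h at 30 °C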
RAM network inh – blocks the yeast RAM network; AID 868; S. cerevisiae dse1pr::URA3 reporter, 5-FOA growth OD615, 2 d; analog-sensitive cbk1-as2 kinase mutant strain; actives 1.8% (n = 190,000); inhibition, % at 50 µM;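 active = inhibition above a set limit, 3 SD over mean compound inhibition, cut at about 8.4% in these data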;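 also: inhibition rescues growth on 5-FOA so higher OD means more RAM inhibition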
INS promoter inh – TRM-6 insulin promoter activity inhibition; TRM-6 cells (human fetal islet line), insulin promoter-eGFP reporter, imaging; reporter expression induced with tamoxifen; actives 0.9% (n = 130,000); inhibition, % at 2 µM; AID 1273;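 active = inhibition above the mean plus 3 SD, with well images judged a real hit on visual review, cut at about 60% in these data, passing the limit was not always enough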
RAM efflux-def – RAM network inhibition, efflux-deficient strain | AID 1305 | 1,200 tested, under 10 active | max inhibition, % | S. cerevisiae efflux-deficient reporter strain, 5-FOA growth OD615, 2 days | shares compounds with RAM network inh; call rule not given here
Of the large screens only hits and unclear results are named; the others gave an inactive call (follow-up assays come after a bar, where shown). Hits are enriched below; roughly 3.1% of the tested compounds scored in any of these assays.

N#Cc1ccc(C(=O)Nc2ccc([N+](=O)[O-])cc2)c(F)c1	none (no result: Yeast growth inh, Yeast life ext, INS promoter inh)
CC(=O)Nc1ccc(-c2cc(-c3ccc(NC(C)=O)cc3)nc(-c3ccc(NC(C)=O)cc3)n2)cc1	RAM network inh 11.8 | RAM efflux-def inactive
CC(C)C(=O)NNC(=O)c1c(O)c2ccccc2[nH]c1=O	none (no result: Yeast growth inh, Yeast life ext, RAM network inh, INS promoter inh)
O=C(CSc1ccccc1)N(c1ccc(Br)cc1)c1nccs1	RAM network inh 12 | RAM efflux-def inactive
CCOc1ccc2nc(SCCNS(=O)(=O)c3ccccc3)sc2c1	RAM network inh 11.6 (no result: Ins promoter up) | RAM efflux-def inactive
CCCCN(CC(=O)NCc1ccc(Cl)cc1)S(=O)(=O)c1ccc2c(c1)OCCO2	RAM network inh 13.3 | RAM efflux-def inactive
CCN(CC)C(=O)CSc1nc2cc3c(cc2c(=O)n1CCCCCC(=O)NCc1ccc(OC)cc1)OCO3	RAM network inh 14 (no result: Ins promoter up, Yeast growth inh, Yeast life ext) | RAM efflux-def inactive
O=C(/C=C/c1cc([N+](=O)[O-])ccc1OC(F)F)Nc1cccc([N+](=O)[O-])c1	none (no result: Yeast growth inh, Yeast life ext, RAM network inh, INS promoter inh)
COc1ccc(C(C)=O)cc1CSc1nc2ccccc2c(=O)n1-c1ccccc1	none (no result: INS promoter inh)
CC(=O)OC1COC(N2CCc3cc(Br)c([N+](=O)[O-])cc32)C(OC(C)=O)C1OC(C)=O (configuration not stated)	none
COc1ccc(Cl)cc1NC(=O)CN1CCc2ccccc21	none (no result: Yeast growth inh, Yeast life ext, INS promoter inh)
CCC(=O)N(CCC(c1ccccc1)c1ccco1)Cc1cccs1 (configuration not stated)	none
CCCCn1c(SCc2nc3ccccc3s2)nc2ccccc2c1=O	RAM network inh 13 (no result: INS promoter inh) | RAM efflux-def inactive
CCOc1ccc2nc(SCC(=O)c3ccccc3)sc2c1	RAM network inh 15.6 | RAM efflux-def inactive
CCCc1cc(C(=O)OC)c(NC(=O)c2cc(C)on2)s1	RAM network inh 12 (no result: Ins promoter up, Yeast life ext) | RAM efflux-def inactive
COCCNC(=O)c1c(N)n(-c2ccccc2)c2nc3ccccc3nc12	RAM network inh 15 | RAM efflux-def inactive
CCc1ccc(NC(=O)Cn2c(SC)nc3ccccc32)cc1	RAM network inh 20.6 (no result: INS promoter inh) | RAM efflux-def inactive
O=C(Nc1ccc(Cl)cc1)N1CCN(c2ccccc2)CC1	none (no result: Yeast life ext)
C=CCn1c(SCc2cc(C(C)=O)ccc2OCC)nc2ccccc2c1=O	RAM network inh 16 | RAM efflux-def inactive
CCOC(=O)N1CCN(c2nc(-c3cccc(OC)c3)cc(C(F)(F)F)n2)CC1	RAM network inh 12 | RAM efflux-def inactive
CCOC(=O)C1=C(N)Oc2c(c(=O)[nH]c3ccccc23)C1c1ccccc1 (configuration not stated)	none
COc1cc(NS(=O)(=O)c2ccc(N/C=C(\C=O)c3nc4ccccc4o3)cc2)nc(OC)n1	none
O=C(CSc1nc(-c2ccco2)cc(C(F)(F)F)n1)NCCc1ccccc1	RAM network inh 14 | RAM efflux-def inactive
Cc1nc(-c2ccccc2)sc1C(=O)O	none (no result: Yeast growth inh, Yeast life ext, INS promoter inh)
CC(C)SCCCCOc1ccc2ccccc2c1	RAM network inh 12.1 (no result: INS promoter inh) | RAM efflux-def inactive
CC(=O)c1ccc(NC(=O)CSc2nnc(-c3ccco3)c(-c3ccco3)n2)cc1	none (no result: Yeast growth inh, Yeast life ext, INS promoter inh)
Cn1cnnc1SC1c2cccc3cccc(c23)C1NS(=O)(=O)c1ccc(Cl)cc1 (configuration not stated)	RAM network inh 12 | RAM efflux-def inactive
CCOC(=O)C1=C(N)OC2=C(C(=O)CC(C)(C)C2)C1c1ccc(C)s1 (configuration not stated)	RAM network inh 17 (no result: Yeast growth inh, Yeast life ext) | RAM efflux-def inactive
O=C(CCn1c(=O)[nH]c2ccccc2c1=O)NCCSCc1ccccc1	none (no result: Yeast growth inh, Yeast life ext, INS promoter inh)
c1cncc(Nc2nc(-c3ccncc3)cs2)c1	none
Cc1nnc(SCC(=O)NC23CC4CC(CC(C4)C2)C3)s1	none (no result: Yeast growth inh, Yeast life ext, INS promoter inh)
CCc1ccc(NC(=O)CC2C(=O)N(c3ccc(C)cc3)C(=O)N2CCc2ccncc2)cc1 (configuration not stated)	none (no result: Yeast growth inh, Yeast life ext, INS promoter inh)
O=C(C1=C[C@@H](C2CCCCC2)C[C@@H](OCc2ccc(CO)cc2)O1)N1CCN(Cc2ccccc2)CC1	none (no result: Yeast growth inh, Yeast life ext, INS promoter inh)
CCCCOc1ccc(C(=O)N/C(=C\c2cccc([N+](=O)[O-])c2)C(=O)OCc2ccco2)cc1	RAM network inh 11 (no result: INS promoter inh) | RAM efflux-def inactive
Fc1ccc(COc2ccccc2-c2ccnc3ncnn23)cc1	none (no result: Yeast growth inh, Yeast life ext, INS promoter inh)
Cc1ccc(C(=O)Nc2cc(Cl)ccc2N2CCCCC2)s1	RAM network inh 14.4 | RAM efflux-def inactive
O=C(c1ccc(Cl)cc1[N+](=O)[O-])N(Cc1ccccc1)Cc1ccccc1	RAM network inh 13 | RAM efflux-def inactive
Cc1nc(N2CCOCC2)nc(Oc2ccccc2F)c1[N+](=O)[O-]	none (no result: Yeast growth inh, Yeast life ext, RAM network inh, INS promoter inh)
CCCCn1c(=O)c(CCC(=O)OC(C)C(=O)Nc2cccc(Cl)c2Cl)nc2ccccc21 (configuration not stated)	RAM network inh 16 (no result: INS promoter inh) | RAM efflux-def inactive
OCCNc1nc(SCc2ccccc2)nc2sc3c(c12)CCC3	RAM network inh 11 | RAM efflux-def inactive
CCCC(=O)Oc1c(S(=O)(=O)c2ccc(C)cc2)c(C)nn1C(C)(C)C	RAM network inh 11.8 (no result: Yeast growth inh, Yeast life ext) | RAM efflux-def inactive

Source: PubChem (several laboratories)
